Assay results taken from ChEMBL document CHEMBL1147076, “Antitumor activity of MLN8054, an orally active small-molecule inhibitor of Aurora A kinase” (Proc Natl Acad Sci U S A, 2007).
Active and inactive are the calls of the source. The calls are words filed in the database; no cut-off is given here.

Tests used:
[1] = target: Vascular endothelial growth factor receptor 3 (Homo sapiens) (UniProt P35916); assay: Activity of human Flt4 kinase at 1 uM
Summary of the method: (§1)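 Single-point kinase profiling: each kinase in a 226-kinase panel tested with compound at 1 μM and ATP at 10 μM in every assay, run by an external screening service.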

[2] = target: Homeodomain-interacting protein kinase 3 (Homo sapiens) (UniProt Q9H422); assay: Activity of human HIPK3 kinase at 1 uM
[3] = target: Interleukin-1 receptor-associated kinase 4 (Homo sapiens) (UniProt Q9NWZ3); assay: Activity of human IRAK4 kinase at 1 uM
Sequence of Interleukin-1 receptor-associated kinase 4 (Homo sapiens) (Q9NWZ3 whole entry): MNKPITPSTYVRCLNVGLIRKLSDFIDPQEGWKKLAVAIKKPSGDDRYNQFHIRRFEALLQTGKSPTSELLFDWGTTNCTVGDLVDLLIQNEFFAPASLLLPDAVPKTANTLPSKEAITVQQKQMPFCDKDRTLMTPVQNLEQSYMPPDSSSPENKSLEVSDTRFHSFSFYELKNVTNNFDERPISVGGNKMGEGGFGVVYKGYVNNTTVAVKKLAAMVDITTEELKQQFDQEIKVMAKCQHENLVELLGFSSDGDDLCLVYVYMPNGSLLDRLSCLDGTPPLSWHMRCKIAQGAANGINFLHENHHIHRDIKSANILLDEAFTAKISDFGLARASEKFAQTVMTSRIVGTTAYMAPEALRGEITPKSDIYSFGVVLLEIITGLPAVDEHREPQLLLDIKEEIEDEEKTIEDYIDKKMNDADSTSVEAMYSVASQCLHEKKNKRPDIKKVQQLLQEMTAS

[4] = target: Maternal embryonic leucine zipper kinase (Homo sapiens) (UniProt Q14680); assay: Activity of human MELK kinase at 1 uM; summary of the method: as §1
Sequence of Maternal embryonic leucine zipper kinase (Homo sapiens) (Q14680 whole entry, looked up): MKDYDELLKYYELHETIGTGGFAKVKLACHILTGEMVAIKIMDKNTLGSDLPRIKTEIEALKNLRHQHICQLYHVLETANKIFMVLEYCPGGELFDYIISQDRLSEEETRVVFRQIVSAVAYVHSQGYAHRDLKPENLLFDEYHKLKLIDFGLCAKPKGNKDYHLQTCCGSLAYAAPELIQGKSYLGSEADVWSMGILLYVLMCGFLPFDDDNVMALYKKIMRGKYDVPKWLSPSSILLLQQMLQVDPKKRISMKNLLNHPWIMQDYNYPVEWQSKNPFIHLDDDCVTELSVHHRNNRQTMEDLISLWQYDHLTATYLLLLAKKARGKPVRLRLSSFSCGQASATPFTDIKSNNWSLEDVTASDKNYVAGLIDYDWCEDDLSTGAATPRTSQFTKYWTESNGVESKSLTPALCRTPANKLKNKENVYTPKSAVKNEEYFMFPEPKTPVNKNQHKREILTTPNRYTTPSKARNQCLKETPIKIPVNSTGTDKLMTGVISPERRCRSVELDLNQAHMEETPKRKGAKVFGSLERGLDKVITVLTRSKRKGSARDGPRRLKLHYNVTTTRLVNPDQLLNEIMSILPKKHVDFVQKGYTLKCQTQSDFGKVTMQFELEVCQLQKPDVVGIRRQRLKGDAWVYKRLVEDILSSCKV

[5] = target: Misshapen-like kinase 1 (Homo sapiens) (UniProt Q8N4C8); assay: Activity of human MINK kinase at 1 uM
[6] = target: Serine/threonine-protein kinase 24 (Homo sapiens) (UniProt Q9Y6E0); assay: Activity of human MST3 kinase at 1 uM
Sequence of Serine/threonine-protein kinase 24 (Homo sapiens) (Q9Y6E0 whole entry, looked up): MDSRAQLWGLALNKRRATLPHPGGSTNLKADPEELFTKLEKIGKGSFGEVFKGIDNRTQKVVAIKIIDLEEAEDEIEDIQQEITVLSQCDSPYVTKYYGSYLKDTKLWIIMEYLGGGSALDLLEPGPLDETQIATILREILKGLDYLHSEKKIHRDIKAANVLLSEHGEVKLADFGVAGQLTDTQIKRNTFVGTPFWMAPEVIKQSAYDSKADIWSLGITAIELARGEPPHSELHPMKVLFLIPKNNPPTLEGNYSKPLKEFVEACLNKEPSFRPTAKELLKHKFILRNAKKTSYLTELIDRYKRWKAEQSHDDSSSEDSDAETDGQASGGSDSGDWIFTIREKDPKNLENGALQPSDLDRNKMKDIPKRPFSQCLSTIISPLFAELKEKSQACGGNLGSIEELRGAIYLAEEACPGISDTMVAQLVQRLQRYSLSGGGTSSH

[7] = target: Serine/threonine-protein kinase Nek7 (Homo sapiens) (UniProt Q8TDX7); assay: Activity of human NEK7 kinase at 1 uM
Sequence of Serine/threonine-protein kinase Nek7 (Homo sapiens) (Q8TDX7 whole entry, looked up): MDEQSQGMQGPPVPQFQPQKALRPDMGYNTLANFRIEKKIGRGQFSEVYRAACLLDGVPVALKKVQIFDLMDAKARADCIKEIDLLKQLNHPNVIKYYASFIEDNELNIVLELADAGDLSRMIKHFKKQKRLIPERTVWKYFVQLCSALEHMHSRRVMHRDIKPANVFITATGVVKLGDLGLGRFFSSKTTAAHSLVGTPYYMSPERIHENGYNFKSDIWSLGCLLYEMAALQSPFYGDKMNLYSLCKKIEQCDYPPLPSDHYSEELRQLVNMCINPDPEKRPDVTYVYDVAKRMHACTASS
Summary of the method: (§2)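 Single-point screen in a 226-kinase panel run by an outside service. Test compound at 1 μM with ATP at 10 μM in every assay. Other assay conditions are not given.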

[8] = target: Serine/threonine-protein kinase PAK 4 (Homo sapiens) (UniProt O96013); assay: Activity of human PAK4 kinase at 1 uM; summary of the method: as §2
Sequence of Serine/threonine-protein kinase PAK 4 (Homo sapiens) (O96013 whole entry, looked up): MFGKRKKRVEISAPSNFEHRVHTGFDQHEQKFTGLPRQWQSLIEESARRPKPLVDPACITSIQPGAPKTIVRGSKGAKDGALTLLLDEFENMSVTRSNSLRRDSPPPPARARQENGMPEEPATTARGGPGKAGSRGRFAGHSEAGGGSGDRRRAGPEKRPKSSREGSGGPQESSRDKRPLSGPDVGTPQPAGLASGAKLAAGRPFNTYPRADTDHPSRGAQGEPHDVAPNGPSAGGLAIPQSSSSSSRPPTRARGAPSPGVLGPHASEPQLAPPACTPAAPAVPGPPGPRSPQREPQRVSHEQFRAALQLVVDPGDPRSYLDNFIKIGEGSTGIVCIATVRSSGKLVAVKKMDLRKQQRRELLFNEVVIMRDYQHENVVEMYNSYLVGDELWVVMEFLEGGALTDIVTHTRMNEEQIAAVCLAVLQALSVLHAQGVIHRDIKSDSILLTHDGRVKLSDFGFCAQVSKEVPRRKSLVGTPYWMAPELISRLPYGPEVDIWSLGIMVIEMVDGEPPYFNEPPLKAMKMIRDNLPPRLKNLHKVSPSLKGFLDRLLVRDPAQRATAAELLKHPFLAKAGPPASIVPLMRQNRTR

[9] = target: Protein kinase C epsilon type (Homo sapiens) (UniProt Q02156); assay: Activity of human PKCepsilon kinase at 1 uM; summary of the method: as §1
Sequence of Protein kinase C epsilon type (Homo sapiens) (Q02156 whole entry): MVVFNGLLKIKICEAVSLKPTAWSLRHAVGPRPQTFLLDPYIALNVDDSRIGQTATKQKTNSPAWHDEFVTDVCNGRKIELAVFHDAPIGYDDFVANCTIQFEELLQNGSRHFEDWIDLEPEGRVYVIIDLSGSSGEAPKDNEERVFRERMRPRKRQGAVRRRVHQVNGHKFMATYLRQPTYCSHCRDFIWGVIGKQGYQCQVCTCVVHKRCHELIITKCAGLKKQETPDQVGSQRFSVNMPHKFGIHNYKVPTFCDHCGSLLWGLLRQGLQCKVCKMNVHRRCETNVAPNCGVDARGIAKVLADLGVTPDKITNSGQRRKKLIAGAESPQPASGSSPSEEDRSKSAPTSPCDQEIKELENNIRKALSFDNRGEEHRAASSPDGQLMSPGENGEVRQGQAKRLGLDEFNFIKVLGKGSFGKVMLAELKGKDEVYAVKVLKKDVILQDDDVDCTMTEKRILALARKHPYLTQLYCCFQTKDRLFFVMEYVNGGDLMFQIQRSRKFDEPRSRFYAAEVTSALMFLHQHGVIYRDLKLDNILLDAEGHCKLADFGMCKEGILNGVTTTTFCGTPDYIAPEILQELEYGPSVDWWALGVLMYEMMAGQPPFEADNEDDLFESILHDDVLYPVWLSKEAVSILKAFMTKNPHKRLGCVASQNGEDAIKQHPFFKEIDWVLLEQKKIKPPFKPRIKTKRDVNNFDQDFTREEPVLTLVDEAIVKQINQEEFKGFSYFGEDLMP

[10] = target: Protein kinase C theta type (Homo sapiens) (UniProt Q04759); assay: Activity of human PKCtheta kinase at 1 uM; summary of the method: as §1
Sequence of Protein kinase C theta type (Homo sapiens) (Q04759 whole entry, looked up): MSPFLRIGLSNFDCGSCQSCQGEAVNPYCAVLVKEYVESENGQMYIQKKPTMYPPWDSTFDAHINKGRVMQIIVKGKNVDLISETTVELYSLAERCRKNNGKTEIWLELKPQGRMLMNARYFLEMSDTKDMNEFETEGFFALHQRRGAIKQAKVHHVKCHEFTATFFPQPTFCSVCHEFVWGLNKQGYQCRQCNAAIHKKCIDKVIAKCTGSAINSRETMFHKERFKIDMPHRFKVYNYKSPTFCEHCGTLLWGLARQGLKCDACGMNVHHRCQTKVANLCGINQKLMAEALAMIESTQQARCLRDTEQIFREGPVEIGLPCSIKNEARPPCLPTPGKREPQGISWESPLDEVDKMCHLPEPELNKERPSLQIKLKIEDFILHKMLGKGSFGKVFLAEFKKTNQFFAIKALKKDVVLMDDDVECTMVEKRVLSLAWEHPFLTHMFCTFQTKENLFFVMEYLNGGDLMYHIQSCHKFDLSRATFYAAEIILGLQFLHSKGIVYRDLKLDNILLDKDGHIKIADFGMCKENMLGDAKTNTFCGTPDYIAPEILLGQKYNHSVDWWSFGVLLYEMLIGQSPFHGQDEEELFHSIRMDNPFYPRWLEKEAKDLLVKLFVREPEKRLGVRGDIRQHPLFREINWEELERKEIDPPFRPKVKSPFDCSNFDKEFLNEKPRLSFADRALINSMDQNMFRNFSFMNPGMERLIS

[11] = target: cGMP-dependent protein kinase 1 (Homo sapiens) (UniProt Q13976); assay: Activity of human PKG1alpha kinase at 1 uM; summary of the method: as §1
[12] = target: Serine/threonine-protein kinase PLK3 (Homo sapiens) (UniProt Q9H4B4); assay: Activity of human Plk3 kinase at 1 uM
Summary of the method: (§3)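 Single-concentration screen across a 226-kinase panel run by an outside provider; test compound at 1 μM with 10 μM ATP in every assay. Other conditions not detailed.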

[13] = tested on: Mitogen-activated protein kinase 14 (Homo sapiens), Q16539 [T106M]; assay: Activity of human SAPK2a T106M mutant kinase at 1 uM; summary of the method: as §3
Sequence of Mitogen-activated protein kinase 14 (Homo sapiens), Q16539 [T106M] (Q16539 whole entry T106M): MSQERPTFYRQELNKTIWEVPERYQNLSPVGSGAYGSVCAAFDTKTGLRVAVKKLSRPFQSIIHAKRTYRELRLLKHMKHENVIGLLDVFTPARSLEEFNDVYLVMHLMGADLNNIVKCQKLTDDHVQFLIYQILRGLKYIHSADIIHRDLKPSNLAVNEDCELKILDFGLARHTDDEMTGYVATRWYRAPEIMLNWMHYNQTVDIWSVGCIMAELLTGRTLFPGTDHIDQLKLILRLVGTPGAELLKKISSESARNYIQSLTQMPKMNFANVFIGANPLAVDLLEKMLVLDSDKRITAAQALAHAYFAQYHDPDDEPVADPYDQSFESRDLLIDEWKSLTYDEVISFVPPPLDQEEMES

[14] = target: Serine/threonine-protein kinase Sgk1 (Homo sapiens) (UniProt O00141); assay: Activity of human SGK kinase at 1 uM; summary of the method: as §2
[15] = target: SRSF protein kinase 1 (Homo sapiens) (UniProt Q96SB4); assay: Activity of human SRPK1 kinase at 1 uM; summary of the method: as §3
[16] = Plasma concentration in human HCT116 cells xenografted in mouse at 30 mg/kg, po after 8 hrs; assay type: ADME, organism-based, HCT-116; parameters: dose 30 mg/kg, route oral
[17] = target: Death-associated protein kinase 1 (Homo sapiens) (UniProt P53355); assay: Activity of human DAPK1 kinase at 1 uM; summary of the method: as §1
[18] = target: Discoidin domain-containing receptor 2 (Homo sapiens) (UniProt Q16832); assay: Activity of human DDR2 kinase at 1 uM
[19] = target: Serine/threonine-protein kinase 17A (Homo sapiens) (UniProt Q9UEE5); assay: Activity of human DRAK1 kinase at 1 uM; summary of the method: as §1
[20] = Inhibition of PKC by radioactive flashplate assay
[21] = tested on: PC-3; assay: Antitumor activity against human PC3 cells xenografted into athymic nude NCR nu/nu mouse at 10 mg/kg, po BID after 21 days relative to control; assay type: functional
Summary of the method: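 Oral dosing for 21 days in 10% hydroxypropyl-β-cyclodextrin/5% sodium bicarbonate. Caliper volumes, L × W2 × 0.5. TGI = (Δcontrol − Δtreated average volume) × 100/Δcontrol.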

[22] = target: Cyclin-dependent kinase 2/cyclin A (Homo sapiens) (UniProt P24941+P20248+P78396); assay: Activity of human CDK2/cyclin A kinase at 1 uM; assay type: protein-complex assay
[23] = species: Homo sapiens; assay: Activity of human CDK5/p25 kinase at 1 uM
[24] = target: Casein kinase I isoform gamma-3 (Homo sapiens) (UniProt Q9Y6M4); assay: Activity of human CK1gamma3 kinase at 1 uM; summary of the method: as §1
Sequence of Casein kinase I isoform gamma-3 (Homo sapiens) (Q9Y6M4 whole entry, looked up, canonical isoform): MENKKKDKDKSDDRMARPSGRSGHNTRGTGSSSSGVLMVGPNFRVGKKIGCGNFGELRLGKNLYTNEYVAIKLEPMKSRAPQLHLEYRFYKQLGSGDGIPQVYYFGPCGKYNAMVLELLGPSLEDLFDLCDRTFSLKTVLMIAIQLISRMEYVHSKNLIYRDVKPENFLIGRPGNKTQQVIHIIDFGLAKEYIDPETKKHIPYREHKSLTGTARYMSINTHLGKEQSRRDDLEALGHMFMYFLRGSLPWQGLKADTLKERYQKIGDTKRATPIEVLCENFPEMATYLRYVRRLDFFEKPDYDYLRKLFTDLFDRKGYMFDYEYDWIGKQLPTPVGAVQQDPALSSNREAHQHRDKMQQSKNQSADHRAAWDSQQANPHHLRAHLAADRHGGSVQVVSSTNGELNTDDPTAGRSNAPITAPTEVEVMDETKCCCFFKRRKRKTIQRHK

[25] = tested on: PC-3; assay: Induction of apoptosis in human PC3 cells assessed as PARP cleavage at 1 uM after 24 hrs by Western blot method; assay type: functional, cell-based

- Activity [1]: 6%
- Activity [2]: 111%
- Activity [3]: 97%
- Activity [4]: 79%
- Activity [5]: 104%
- Activity [6]: 107%
- Activity [7]: 99%
- Activity [8]: 96%
- Activity [9]: 123%
- Activity [10]: 112%
- Activity [11]: 103%
- Activity [12]: 105%
- Activity [13]: 130%
- Activity [14]: 99%
- Activity [15]: 105%
- concentration at 8 h [16]: 7.4 µM
- Activity [18]: 87%
- Activity [19]: 60%
- IC50 [20]: > 100 µM
- Activity [22]: 96%
- Activity [23]: 94%
- Activity [24]: 113%
SMILES: O=C(O)c1ccc(Nc2ncc3c(n2)-c2ccc(Cl)cc2C(c2c(F)cccc2F)=NC3)cc1 [MLN-8054]
- Activity [17]: 114%
- Activity [21]: 73%
- Activity [25]: Active
